Data as given in PubChem BioAssay.
Active and inactive are the calls of the source.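 Rule for the calls, unless noted: active = viability loss from added drug above about 55%, and viability with drug at most 40%, in both replicates (limit read from the data, passing the limit was not always enough); inconclusive = both conditions met in only one replicate; inactive = neither replicate meets both conditions.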

Columns and labels:
[1] = reducers of endogenous Her2 protein level, primary screen, SKBR3 breast tumor cells, AlphaScreen, ATP viability (AID 461;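 active = Her2 level under about 52% in both replicate screens, with viability over 70% of control, limit read from the data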;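 for Her2 level: lower value means less Her2 protein in the cells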;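 for viability: percent of carrier control wells set as 100% viability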); settings: 18-24 h, measured here: SKBR3 viability, ATP luminescence, at 10 µM
[2] = target: Receptor tyrosine-protein kinase erbB-2 (Homo sapiens) (UniProt P04626); test: as above; settings: 18-24 h, at 10 µM, stronger effect = lower value
Receptor tyrosine-protein kinase erbB-2 (Homo sapiens), sequence (P04626 whole entry, looked up): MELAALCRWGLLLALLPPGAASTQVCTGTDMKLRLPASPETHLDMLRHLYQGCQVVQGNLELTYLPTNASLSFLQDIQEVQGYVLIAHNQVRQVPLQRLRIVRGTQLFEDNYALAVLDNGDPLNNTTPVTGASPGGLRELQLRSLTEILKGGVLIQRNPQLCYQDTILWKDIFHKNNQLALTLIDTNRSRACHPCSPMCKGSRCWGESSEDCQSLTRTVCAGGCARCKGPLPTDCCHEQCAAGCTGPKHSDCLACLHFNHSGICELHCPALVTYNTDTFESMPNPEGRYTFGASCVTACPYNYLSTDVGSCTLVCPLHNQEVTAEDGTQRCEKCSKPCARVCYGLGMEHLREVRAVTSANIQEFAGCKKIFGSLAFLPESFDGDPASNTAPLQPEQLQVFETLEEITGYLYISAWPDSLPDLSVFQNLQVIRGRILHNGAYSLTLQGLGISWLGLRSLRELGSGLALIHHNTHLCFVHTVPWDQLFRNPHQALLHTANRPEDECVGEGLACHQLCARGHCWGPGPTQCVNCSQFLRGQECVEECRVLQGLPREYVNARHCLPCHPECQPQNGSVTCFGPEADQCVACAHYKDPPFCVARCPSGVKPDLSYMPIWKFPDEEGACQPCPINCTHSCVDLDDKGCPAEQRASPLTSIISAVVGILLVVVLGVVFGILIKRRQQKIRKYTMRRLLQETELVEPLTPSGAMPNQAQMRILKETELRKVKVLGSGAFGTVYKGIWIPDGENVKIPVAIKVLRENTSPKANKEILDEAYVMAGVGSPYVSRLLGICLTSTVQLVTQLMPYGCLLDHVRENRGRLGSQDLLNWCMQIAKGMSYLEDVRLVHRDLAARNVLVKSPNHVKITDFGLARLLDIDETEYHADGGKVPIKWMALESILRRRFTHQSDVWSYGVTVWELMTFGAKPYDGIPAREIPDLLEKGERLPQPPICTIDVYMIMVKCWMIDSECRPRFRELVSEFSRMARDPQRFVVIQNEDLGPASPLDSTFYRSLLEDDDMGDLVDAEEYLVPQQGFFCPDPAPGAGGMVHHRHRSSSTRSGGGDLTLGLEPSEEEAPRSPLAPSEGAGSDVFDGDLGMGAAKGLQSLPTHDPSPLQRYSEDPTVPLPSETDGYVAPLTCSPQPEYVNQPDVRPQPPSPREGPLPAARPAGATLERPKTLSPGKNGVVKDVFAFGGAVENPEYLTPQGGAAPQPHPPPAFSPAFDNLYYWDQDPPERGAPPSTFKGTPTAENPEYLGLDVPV

[3] = SK-BR-3 cell growth inhibitors, pilot screen, 24 h, human (AID 572;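 active = viability at or below 10% of carrier control in both of two separate runs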;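 note: compound exposure lasted between 18 and 24 h rather than exactly 24 h; 100% = carrier-treated control wells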); settings: SK-BR-3 viability, CellTiter-Glo luminescence, at 10 µM, stronger effect = lower value
[4] = HUVEC growth inhibition – cell-based, human, primary screen (AID 575;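 active = viability at or below 30% in both replicate assays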;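 note: 100% = median of untreated cell wells with 0.1% DMSO on each plate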); settings: HUVEC proliferation, CellTiter-Glo luminescence, 72 h; at 10 µM; stronger effect = lower value
Outline: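 Test system: primary human umbilical vein endothelial cells. Quantity: 1250 cells/well. Compound: single 10 µM dose, 0.1% DMSO, from 5x medium stock. Timing: 72 h treatment at 37 °C. Detection: ATP-based CellTiter-Glo luminescent read. Benchmarks: vehicle and MePR control wells. Format: 384-well plates coated with collagen.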

[5] = reversal of MRP1-mediated doxorubicin resistance, pilot screen, H69AR cells, doxorubicin co-treatment (AID 601); settings: CellTiter-Glo, 72 h, at 10 µM; for differential viability (reversal): stronger effect = higher value
[6] = 384-well plate pilot, post-Golgi transport modulator project, inhibition of yeast transport mutant growth (AID 636; in the data active = inhibition above about 31%); settings: absorbance 615 nm, about 18 h, stronger effect = higher value
[7] = growth suppression of yeast trafficking mutant, preliminary HTS, modulators of trafficking downstream of Golgi apparatus project, 1536-format plate, OD 615 nm (AID 637; in the data active = inhibition above about 30%); settings: yeast transport mutant growth, absorbance 615 nm, 18 h; stronger effect = higher value
[8] = growth inhibitors of H69AR lung tumor, primary screen, human, duplicate replicates (AID 580;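 active = viability at or under a set limit in both replicates, limit being median viability minus 3 SD, cut at about 48% in these data, passing the limit was not always enough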;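 note: 100% = mean luminescence of untreated wells and 0% = no signal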); settings: H69AR lung tumor cells viability, ATP luminescence, 72 h; at 10 µM; stronger effect = lower value
[9] = H69AR cells + 2 uM doxorubicin, measured here: viability with 2 uM doxorubicin, stronger effect = lower value
[10] = H69AR cells, compound alone cytotoxicity

Row | Structure (SMILES) | viability [1] [%] | Her2 level [2] | viability [3] | viability [4] | differential viability (reversal) ([5]; H69AR cells + 2 uM doxorubicin) | viability [5, 9] [%] | viability [5, 10] [%] | inhibition [6] | inhibition [7] | viability [8]
1 | CCCCCSc1nc2c(cnn2-c2ccccc2)c(=O)[nH]1 | 99 | 93.5% (inactive) | 99% (inactive) | 45.2% (inactive) | -3.82% (inactive) | 50.1 | 46.3 | -5.26% (inactive) | -0.17% (inactive) | –
2 | CC(=O)N1CCN(c2ccc(NC(=O)c3ccc(C(C)(C)C)cc3)cc2)CC1 | 74.5 | 94% (inactive) | 74.5% (inactive) | 38.7% (inactive) | -12.4% (inactive) | 56.6 | 44.2 | -6.08% (inactive) | -11.3% (inactive) | –
3 | C=C(c1ccc(O)cc1)c1ccc(O)cc1 | 105 | 93% (inactive) | 105% (inactive) | 70.8% (inactive) | -42.8% (inactive) | 87.9 | 45 | -5.92% (inactive) | -2.54% (inactive) | –
4 | COc1ccc(N2CCN(Cc3cc(=O)oc4cc(C)c(Cl)c(C)c34)CC2)cc1 | 93.5 | 83.5% (inactive) | 93.5% (inactive) | 84.1% (inactive) | -1.03% (inactive) | 75.8 | 74.8 | -7.33% (inactive) | 1.9% (inactive) | –
5 | CCOC(=O)c1c(C)[nH]c(C(=O)COC(=O)c2ccc(F)c(S(=O)(=O)N3CCOCC3)c2)c1C | 88.5 | 79.5% (inactive) | 88.5% (inactive) | 62.4% (inactive) | 11.4% (inactive) | 52.5 | 63.9 | -5.47% (inactive) | -1.97% (inactive) | –
6 | CCOC(=O)c1sc(NC(=O)CSc2n[nH]c(-c3ccccc3)n2)c(C#N)c1C | 122 | 65.5% (inactive) | 122% (inactive) | 48.2% (inactive) | 9.27% (inactive) | 32 | 41.3 | -6.27% (inactive) | 2.38% (inactive) | –
7 | O=C(NC1CCCCC1)C(c1ccccc1)N(Cc1ccco1)C(=O)Cn1cnc2ccccc21 (configuration not stated) | 102 | 90% (inactive) | 102% (inactive) | – | 8.18% (inactive) | 70.1 | 78.3 | -5.33% (inactive) | -4.92% (inactive) | 78.3% (inactive)
8 | COc1ccc(CNc2oc(COc3ccccc3Cl)nc2C#N)cc1 | 84 | 68.5% (inactive) | 84% (inactive) | – | -4.78% (inactive) | 92.1 | 87.3 | 0.26% (inactive) | 14.1% (inactive) | 87.3% (inactive)
9 | COc1cccc(-c2cc3nc4c(c(N5CCC6(CC5)OCCO6)n3n2)CCCC4)c1 | 124 | 67.5% (inactive) | 124% (inactive) | – | -3.45% (inactive) | 61.9 | 58.5 | 35.3% (active) | 21.6% (inactive) | 58.5% (inactive)
10 | ON=C1/C(=N\O)CC2(C/C1=N/O)OCCO2 | 89 | 113% (inactive) | 89% (inactive) | – | -0.75% (inactive) | 87.7 | 86.9 | -8.27% (inactive) | -2.1% (inactive) | 86.9% (inactive)
11 | Nc1nonc1C(=O)NCCNCc1cc(Br)ccc1OCc1ccccc1F | 97.5 | 78.5% (inactive) | 97.5% (inactive) | – | -1.58% (inactive) | 68.4 | 66.8 | -5.87% (inactive) | -6.13% (inactive) | 66.8% (inactive)
12 | COc1ccc(C2=NOC(C(=O)Nc3cc(Br)ccc3O)C2)cc1OC (configuration not stated) | 108 | 89% (inactive) | 108% (inactive) | 56.4% (inactive) | -10.5% (inactive) | 70.6 | 60.1 | -6.76% (inactive) | 1.8% (inactive) | –
13 | CCOC(=O)c1cc2sc(C)cc2n1CC(=O)NCc1ccc(F)cc1 | 65 | 73% (inactive) | 65% (inactive) | – | 17.1% (inactive) | 52.3 | 69.4 | -6.32% (inactive) | -3% (inactive) | 69.4% (inactive)
